# Measured values: article PMC4152390 (Neuropharmacology, 2014)
# How the values were obtained:
# NET = NET (Rattus norvegicus, UniProt Q63380); test: [3H]norepinephrine uptake inhibition in rat brain synaptosomes; type: biochemical; details: read-out: [3H]Norepinephrine uptake, IC50 at NET; rat brain synaptosomes (whole brain minus striatum and cerebellum); 10 nM [3H]norepinephrine; mean±SD, n=3
# In short: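 Rats killed by CO2; synaptosomes from whole brain minus striatum and cerebellum. Unlabeled blockers were added to prevent uptake by competing transporters. Tissue was added to Krebs-phosphate buffer (pH 7.4; 0.05 mM pargyline, 1 mg/mL BSA and ascorbic acid) containing test compound and [3H]norepinephrine. Rapid GF/B filtration, scintillation counting, % control uptake.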
# DAT = DAT (Rattus norvegicus, UniProt P23977); test: [3H]dopamine uptake inhibition in rat brain synaptosomes; type: biochemical; details: selectivity from uptake IC50 values at DAT and SERT
# In short: (§1)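 Synaptosomes came from male Sprague-Dawley rats: striatum for DAT, and whole brain minus striatum and cerebellum for NET and SERT. Uptake ran in pH 7.4 Krebs-phosphate buffer (pargyline, BSA, ascorbate) with test compound, [3H]dopamine, [3H]norepinephrine or 5 nM [3H]serotonin, and unlabeled blockers of competing transporters. It was stopped by filtration and counted by scintillation.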
# DAT, NET and SERT = details: ref Baumann et al., 2013b; cited from earlier work
# ICR mice [1] = test: Locomotor activity; type: in vivo, mouse; details: for Doses producing significant increases in beam breaks compared to saline for the duration of the session (all time points): i.p., 10-min bins of 60-min session
# In short: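 Male ICR mice got a single i.p. dose of test compound or saline (sterile saline vehicle, 10 ml/kg), n=8 per dose and n=16 for saline. Each was placed at once into a clear open-field chamber (47×25.5×22 cm) for a 60-min blinded session. Beam breaks were counted per 10-min bin and analysed by mixed-model ANOVA (time within, dose between), with p<0.05.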
# SERT = SERT (Rattus norvegicus, UniProt P31652); test: [3H]serotonin uptake inhibition in rat brain synaptosomes; type: biochemical; details: for IC50: read-out: [3H]Serotonin uptake, IC50 at SERT, rat brain synaptosomes (whole brain minus striatum and cerebellum), 5 nM [3H]serotonin, mean±SD, n=3
# In short: as §1
# ICR mice [2] = test: Locomotor activity with SCH23390 antagonist pretreatment; type: in vivo, mouse; details: SCH23390 0.03 mg/kg s.c., 60 min session
# In short: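 In weeks 5 and 7, ICR mice got SCH23390 (0.03 mg/kg) or saline s.c. 30 min before an i.p. challenge with test compound or saline. Groups given the highest FOB dose were excluded, and the vehicle group was split between pretreatments. Total beam breaks were analysed by two-way ANOVA (dose × pretreatment).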
# ICR mice [3] = test: Functional observational battery; type: in vivo, mouse; details: i.p., 15 min post-injection, p<0.0033
# In short: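 Male ICR mice (n=8 per group; a single saline group of n=16) got one i.p. dose of test compound in sterile saline (10 ml/kg). A modified EPA functional observational battery was scored 15 min post-injection by a blinded technician in weeks 2–3. Each measure was analysed by Kruskal–Wallis ANOVA by ranks, corrected for ties, with corrected alpha p<0.0033.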
# Chain of DAT (P23977 whole entry): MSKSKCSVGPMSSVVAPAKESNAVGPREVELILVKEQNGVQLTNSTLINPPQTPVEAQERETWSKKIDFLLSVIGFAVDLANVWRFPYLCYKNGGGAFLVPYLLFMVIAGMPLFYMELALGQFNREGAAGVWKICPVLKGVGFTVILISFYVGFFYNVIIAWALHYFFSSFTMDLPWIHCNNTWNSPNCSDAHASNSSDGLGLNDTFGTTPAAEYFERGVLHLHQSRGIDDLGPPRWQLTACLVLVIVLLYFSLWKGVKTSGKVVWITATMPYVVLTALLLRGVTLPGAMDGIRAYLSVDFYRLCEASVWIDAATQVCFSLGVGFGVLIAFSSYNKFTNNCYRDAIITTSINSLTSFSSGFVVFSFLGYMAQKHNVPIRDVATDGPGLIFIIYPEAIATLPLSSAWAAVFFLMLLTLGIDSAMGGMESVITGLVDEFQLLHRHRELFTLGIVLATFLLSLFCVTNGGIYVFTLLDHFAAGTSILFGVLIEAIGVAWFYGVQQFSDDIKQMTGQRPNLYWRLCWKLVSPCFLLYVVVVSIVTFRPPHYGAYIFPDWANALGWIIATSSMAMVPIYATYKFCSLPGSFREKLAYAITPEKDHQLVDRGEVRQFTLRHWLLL
# Chain of SERT (P31652 whole entry): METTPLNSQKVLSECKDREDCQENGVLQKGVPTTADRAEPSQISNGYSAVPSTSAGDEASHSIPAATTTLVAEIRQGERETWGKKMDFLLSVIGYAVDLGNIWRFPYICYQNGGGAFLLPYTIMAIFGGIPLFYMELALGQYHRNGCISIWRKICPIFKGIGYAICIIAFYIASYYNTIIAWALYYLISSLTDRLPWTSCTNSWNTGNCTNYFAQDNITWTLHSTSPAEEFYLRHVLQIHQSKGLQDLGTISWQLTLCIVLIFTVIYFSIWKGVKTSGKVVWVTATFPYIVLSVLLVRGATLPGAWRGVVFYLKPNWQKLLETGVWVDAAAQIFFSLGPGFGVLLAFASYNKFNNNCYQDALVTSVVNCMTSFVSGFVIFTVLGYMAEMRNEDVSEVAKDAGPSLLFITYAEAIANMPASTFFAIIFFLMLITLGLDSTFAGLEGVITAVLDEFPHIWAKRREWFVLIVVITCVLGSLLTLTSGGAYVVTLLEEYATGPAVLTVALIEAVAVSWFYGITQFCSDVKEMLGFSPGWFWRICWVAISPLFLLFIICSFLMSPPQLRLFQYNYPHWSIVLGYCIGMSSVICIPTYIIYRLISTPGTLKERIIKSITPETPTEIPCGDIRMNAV
# Chain of NET (Q63380 1-617): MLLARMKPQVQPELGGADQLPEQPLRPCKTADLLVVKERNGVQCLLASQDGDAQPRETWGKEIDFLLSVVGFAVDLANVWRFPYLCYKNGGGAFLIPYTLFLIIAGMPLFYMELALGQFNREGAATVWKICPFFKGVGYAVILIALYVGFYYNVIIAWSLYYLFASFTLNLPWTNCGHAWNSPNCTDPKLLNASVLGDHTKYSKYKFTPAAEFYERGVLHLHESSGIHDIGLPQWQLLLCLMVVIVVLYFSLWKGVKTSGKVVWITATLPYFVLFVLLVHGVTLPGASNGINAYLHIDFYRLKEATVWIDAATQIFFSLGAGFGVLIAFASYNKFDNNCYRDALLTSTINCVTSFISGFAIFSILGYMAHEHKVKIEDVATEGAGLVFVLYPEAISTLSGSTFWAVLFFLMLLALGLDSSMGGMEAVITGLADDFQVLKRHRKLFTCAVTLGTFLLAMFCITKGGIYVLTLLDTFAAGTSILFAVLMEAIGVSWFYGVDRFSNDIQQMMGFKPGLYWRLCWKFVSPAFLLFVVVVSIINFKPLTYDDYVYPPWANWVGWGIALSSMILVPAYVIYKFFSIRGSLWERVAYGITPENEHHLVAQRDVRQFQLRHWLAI
smiles,measurement,setting,value
"CCCC(C(=O)c1ccc2c(c1)OCO2)N1CCCC1 (centres unmarked) [MDPV, 3,4-methylenedioxypyrovalerone]",IC50,NET,25.9 ± 5.6 nM
same,DAT/SERT ratio,DAT,806
same,Activity in the release assay,"DAT, NET and SERT",not active
same,Doses producing significant increases in beam breaks compared to saline for the duration of the session (all time points),ICR mice [1],1.0 to 3.0 mg/kg
same,fold weaker at blocking uptake of serotonin than catecholamine uptake,SERT; SERT versus DAT and NET uptake IC50,more than 100 fold
same,IC50,SERT,3300 ± 485 nM
CN1CCc2cc(Cl)c(O)cc2[C@@H](c2ccccc2)C1 [SCH23390],Effect of SCH23390 plus saline on activity compared to saline/saline group,ICR mice [2],did not significantly affect activity
"CCC(C(=O)c1ccccc1)N1CCCC1 (stereo not drawn) [α-PBP, α-pyrrolidinobutiophenone]",IC50,NET,91.5 ± 12.8 nM
same,DAT/SERT ratio,DAT,>159
same,Time from session start with significantly increased beam breaks,"ICR mice [1]; 3.0 mg/kg i.p., 60-min session",40 min
same,Doses producing significant increases in beam breaks compared to saline for the duration of the session (all time points),ICR mice [1],10.0 mg/kg
same,IC50,SERT,> 10000 nM
"CC(C(=O)c1ccccc1)N1CCCC1 (stereo not drawn) [α-PPP, α-pyrrolidinopropiophenone]",Grooming: direction of difference from saline and doses at which significant,ICR mice [3],30 mg/kg
same,IC50,NET,445 ± 39.2 nM
same,DAT/SERT ratio,DAT,>51
same,Time from session start with significantly increased beam breaks,"ICR mice [1]; 10.0 mg/kg i.p., 60-min session",50 min
same,Doses producing significant increases in beam breaks compared to saline for the duration of the session (all time points),ICR mice [1],30.0 mg/kg
same,IC50,SERT,> 10000 nM
"CCCC(C(=O)c1ccccc1)N1CCCC1 (stereo not drawn) [α-PVP, α-pyrrolidinovalerophenone]",IC50,NET,14.2 ± 1.2 nM
same,DAT/SERT ratio,DAT,>781
same,Postinjection interval with significantly increased beam breaks,"ICR mice [1]; 1.0 mg/kg i.p., 60-min session",20 to 50 min
same,Doses producing significant increases in beam breaks compared to saline for the duration of the session (all time points),ICR mice [1],3.0 to 10.0 mg/kg
same,IC50,SERT,> 10000 nM
